Data taken from ChEMBL document CHEMBL4823272 (Eur J Med Chem, 2021).
Calls of active or inactive are those of the source. No cut-off for these calls is given here.

How the values were obtained:
[1] = target: T1, Amyloid-beta precursor protein (Homo sapiens, UniProt P05067); assay: Inhibition of human amyloid beta (1 to 40) fibrillization at 100 uM measured every 15 mins by Thioflavin-T fluorescence assay relative to control
SIM-A9 [2] = assay: Induction of phagocytosis in LPS-stimulated mouse SIM-A9 cells assessed as increase in FITC signal measured after 24 hrs by FITC analysis; assay type: functional, cell-based
How it was run: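 SIM-A9 cells given LPS plus compound for 24 h, then FITC-labelled killed E. coli bioparticles at 0.125 mg/mL final for 1 h at 37 °C. Extracellular signal quenched with 0.4% trypan blue. Intracellular FITC read at Ex 494/Em 518. Mean ± SD.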

[3] = Drug concentration in CD-1 mouse plasma at 5 mg/kg, po measured after 0.5 hrs by LC-MS/MS analysis; assay type: ADME, organism-based
How it was run: (§1)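 Male CD-1 mice dosed 5 mg/kg orally, n = 3 per time point. At 0.5 and 2.5 h, blood taken by cardiac puncture, then transcardial PBS perfusion. Brains homogenized in three volumes of PBS. Samples precipitated with cold acetonitrile, supernatant diluted with two volumes of 0.1% formic acid water, measured by LC-MS/MS. Brain/plasma ratio from these levels.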

[4] = Drug concentration in CD-1 mouse plasma at 5 mg/kg, po measured after 2.5 hrs by LC-MS/MS analysis; assay type: ADME, organism-based
How it was run: as §1

[5] = Drug concentration in CD-1 mouse brain at 5 mg/kg, po measured after 0.5 hrs by LC-MS/MS analysis; assay type: ADME, organism-based
How it was run: as §1

[6] = Drug concentration in CD-1 mouse brain at 5 mg/kg, po measured after 2.5 hrs by LC-MS/MS analysis; assay type: ADME, organism-based
How it was run: as §1

[7] = Ratio of drug concentration in brain to plasma of CD-1 mouse at 5 mg/kg, po after 0.5 hrs; assay type: ADME, organism-based; settings: read-out: BPR
How it was run: as §1

[8] = Ratio of drug concentration in brain to plasma of CD-1 mouse at 5 mg/kg, po after 2.5 hrs; assay type: ADME, organism-based; settings: read-out: BPR
How it was run: as §1

[9] = target: T1, Amyloid-beta precursor protein; assay: Inhibition of human biotinylated amyloid beta (1 to 42) oligomerization measured after 1 hr by ELISA
How it was run: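 HFIP/TFA-treated biotinylated Aβ1-42 in DMSO/OFB buffer incubated with compound 1 h at room temperature, stopped with 0.3% Tween 20. Captured on NeutrAvidin-coated plates blocked with OFB-T (pH 7.50), 2 h at 150 rpm. Streptavidin-HRP 1:10,000 for 1 h, TMB/H₂O₂, stopped with 2% H₂SO₄, read at 450 nm. IC50 from 4-parameter logistic fit normalized to DMSO and Tween-20 controls.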

SIM-A9 [10] = assay: Anti-inflammatory activity in mouse SIM-A9 cells assessed as inhibition of LPS-induced TNF-alpha production at 2.7 uM measured after 24 hrs by ELISA; assay type: functional, cell-based
How it was run: (§2)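 SIM-A9 cells seeded 0.25 × 10⁶/well a day ahead, then given 5 ng/mL LPS with compound for 24 h. Supernatants assayed by sandwich ELISA: capture antibody 1:250, detection antibody 1:250, avidin-HRP, TMB, stop with 2 N H₂SO₄. Read at 450 nm, 570 nm correction. Mean ± SD, n = 3.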

SIM-A9 [11] = assay: Anti-inflammatory activity in mouse SIM-A9 cells assessed as inhibition of LPS-induced IL-6 production at 2.7 uM measured after 24 hrs by ELISA; assay type: functional, cell-based
How it was run: as §2

SIM-A9 [12] = assay: Anti-inflammatory activity in LPS-stimulated mouse SIM-A9 cells assessed as downregulation of COX-2 expression at 2.7 uM measured after 24 hrs by Western blot analysis; assay type: functional, cell-based
How it was run: (§3)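 SIM-A9 murine microglia in DMEM-F12 with 10% FBS and 5% horse serum, seeded 0.25 × 10⁶ cells/well one day before. Stimulated with 5 ng/mL LPS plus compound for 24 h. Cells lysed in RIPA with protease inhibitors, protein by Micro BCA. Equal protein on SDS-PAGE, PVDF transfer, probed with iNOS, COX-2 and tubulin antibodies (1:1000), HRP chemiluminescence.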

SIM-A9 [13] = assay: Anti-inflammatory activity in LPS-stimulated mouse SIM-A9 cells assessed as downregulation of iNOS expression at 2.7 uM measured after 24 hrs by Western blot analysis; assay type: functional, cell-based
How it was run: as §3

SIM-A9 [14] = assay: Anti-inflammatory activity in mouse SIM-A9 cells assessed as inhibition of LPS-induced NO production at 2.7 uM measured after 24 hrs by Griess reagent based assay; assay type: functional, cell-based
How it was run: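 SIM-A9 cells given 5 ng/mL LPS with compound for 24 h. Conditioned medium mixed with sulfanilamide, then N-naphthyl-ethylenediamine, 5–10 min dark at room temperature. Absorbance at 520–550 nm, NO quantified against a standard curve. n = 3.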

T1 sequence (P05067 whole entry): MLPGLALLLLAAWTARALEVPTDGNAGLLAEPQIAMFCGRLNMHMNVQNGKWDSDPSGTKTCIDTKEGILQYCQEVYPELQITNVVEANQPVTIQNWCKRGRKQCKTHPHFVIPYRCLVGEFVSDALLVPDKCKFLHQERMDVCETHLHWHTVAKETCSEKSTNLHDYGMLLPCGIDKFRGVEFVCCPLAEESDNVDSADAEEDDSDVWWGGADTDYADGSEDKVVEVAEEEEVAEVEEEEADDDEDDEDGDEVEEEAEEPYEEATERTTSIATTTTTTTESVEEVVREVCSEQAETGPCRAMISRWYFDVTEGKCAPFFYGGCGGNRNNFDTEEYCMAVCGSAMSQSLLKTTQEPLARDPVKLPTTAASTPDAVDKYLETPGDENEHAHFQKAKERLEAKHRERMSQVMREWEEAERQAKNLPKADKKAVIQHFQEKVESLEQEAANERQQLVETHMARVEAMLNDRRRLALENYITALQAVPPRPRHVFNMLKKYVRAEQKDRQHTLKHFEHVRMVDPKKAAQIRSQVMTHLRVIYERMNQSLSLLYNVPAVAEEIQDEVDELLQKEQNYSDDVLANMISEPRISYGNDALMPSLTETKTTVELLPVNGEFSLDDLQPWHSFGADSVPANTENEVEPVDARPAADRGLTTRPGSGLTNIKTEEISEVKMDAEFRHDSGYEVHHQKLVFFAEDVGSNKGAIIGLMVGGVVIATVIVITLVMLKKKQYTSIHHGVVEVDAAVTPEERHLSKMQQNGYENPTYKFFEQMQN

| Compound | inhibition [1] | IC50 [9] | further results |
| --- | --- | --- | --- |
| CC(NS(=O)(=O)c1cc(C(=O)O)c(NCc2ccco2)cc1Cl)c1ccccc1 (stereo not drawn) | 17.6% |  |  |
| O=C(O)c1cc(S(=O)(=O)NC2CCCCC2)c(Cl)cc1NCc1ccco1 | 11.3% |  |  |
| O=C(O)c1cc(S(=O)(=O)N2CCOCC2)c(Cl)cc1NCc1ccco1 | inactive |  |  |
| CCCCCCNS(=O)(=O)c1cc(C(=O)O)c(NCc2ccco2)cc1Cl | 39.2% |  |  |
| O=C(O)c1cc(C(=O)N2CCOCC2)c(Cl)cc1NCc1ccco1 | 34% | Not Active |  |
| CCNC(=O)c1cc(C(=O)O)c(NCc2ccco2)cc1Cl | 24.6% | Not Active |  |
| OC(c1ccc(Br)cc1NCc1cscn1)C(F)(F)F (stereo not drawn) | 33% | Not Active | Activity (SIM-A9 [2]): Active |
| O=C(O)c1cc(S(=O)(=O)N2CCCCC2)c(Cl)cc1NCc1ccco1 | 19.1% | Not Active |  |
| CN(C)C(=O)c1cc(C(=O)O)c(NCc2ccco2)cc1Cl | 18.4% | Not Active |  |
| OC(c1ccc(Cl)cc1NCc1ccco1)C(F)(F)F (stereo not drawn) | 60.7% | Not Active | Activity (SIM-A9 [10]): Active; Activity (SIM-A9 [11]): Active; Activity (SIM-A9 [14]): Active; Activity (SIM-A9 [12]): Active; Activity (SIM-A9 [13]): Active |
| O=C(O)c1ccc(Cl)cc1NCc1ccco1 | 20.2% | Not Active |  |
| COc1ccc(CNS(=O)(=O)c2cc(C(=O)O)c(NCc3ccco3)cc2Cl)cc1 | 27.8% | Not Active |  |
| O=C(O)c1cc(C(=O)N2CCCCC2)c(Cl)cc1NCc1ccco1 | 11% | Not Active |  |
| CNS(=O)(=O)c1cc(C(=O)O)c(NCC2CCCO2)cc1Cl (stereo not drawn) | 17.5% |  | IC50 ([9]; read-out: IC50): 136 µM |
| OC(c1ccc(Cl)cc1NCc1cscn1)C(F)(F)F (stereo not drawn) | 27.9% | Not Active |  |
| O=C(Nc1ccccc1)c1cc(C(=O)O)c(NCc2ccco2)cc1Cl | 29.4% | Not Active |  |
| CNS(=O)(=O)c1cc(-c2noc(=O)[nH]2)c(NCc2ccco2)cc1Cl | 20.2% | Not Active |  |
| O=C(O)c1cc(S(=O)(=O)NCCc2ccccc2)c(Cl)cc1NCc1ccco1 | inactive | Not Active |  |
| NC(=O)c1cc(C(=O)O)c(NCc2ccco2)cc1Cl | 32.4% | Not Active |  |
| CNC(=O)c1cc(C(=O)O)c(NCc2ccco2)cc1Cl | 19.1% | Not Active |  |
| Cc1ccc(CNS(=O)(=O)c2cc(C(=O)O)c(NCc3ccco3)cc2Cl)cc1 | inactive | Not Active |  |
| O=C(O)c1cc(S(=O)(=O)NCc2ccccc2)c(Cl)cc1NCc1ccco1 | 11.8% | Not Active |  |
| O=C(O)c1ccc(F)cc1NCc1ccco1 | 12.4% |  |  |
| CN(Cc1ccccc1)S(=O)(=O)c1cc(C(=O)O)c(NCc2ccco2)cc1Cl | inactive |  | Activity (SIM-A9 [10]): Active; Activity (SIM-A9 [11]): Active; Activity (SIM-A9 [12]): Active; Activity (SIM-A9 [13]): Active; Activity (SIM-A9 [2]): Active; concentration at 0.5 h [3]: 1030 ng/mL; concentration at 2.5 h [4]: 873 ng/mL; concentration at 0.5 h [5]: 0.8 ng/g; concentration at 2.5 h [6]: 0.1 ng/g; Kp at 0.5 h [7]: 0.0008 |
| OC(c1ccc(Br)cc1NCc1ccco1)C(F)(F)F (stereo not drawn) | 81.3% | Not Active | Activity (SIM-A9 [10]): Active; Activity (SIM-A9 [11]): Active; Activity (SIM-A9 [14]): Active; Activity (SIM-A9 [12]): Active; Activity (SIM-A9 [13]): Active |
| COc1ccc(C(O)C(F)(F)F)c(NCc2ccco2)c1 (stereo not drawn) | 36.8% | Not Active |  |
| COc1ccc(C(O)C(F)(F)F)c(NCc2cscn2)c1 (stereo not drawn) | 6.49% |  |  |
| O=C(O)c1cc(S(=O)(=O)Nc2ccccc2)c(Cl)cc1NCc1ccco1 | 17.4% |  |  |

Now from value to compound, other results behind:

| inhibition [1] | IC50 [9] | Compound | further results |
| --- | --- | --- | --- |
| 25.2% |  | CNS(=O)(=O)c1cc(C(=O)N(C)C)c(NCc2ccco2)cc1Cl | Activity (SIM-A9 [2]): Active; concentration at 0.5 h [3]: 302 ng/mL; concentration at 2.5 h [4]: 83.2 ng/mL; concentration at 0.5 h [5]: 61.1 ng/g; concentration at 2.5 h [6]: 18.5 ng/g; Kp at 0.5 h [7]: 0.2; Kp at 2.5 h [8]: 0.22 |
| 21.3% |  | CCNS(=O)(=O)c1cc(C(=O)O)c(NCc2ccco2)cc1Cl |  |
| 15% |  | CNS(=O)(=O)c1cc(CO)c(NCc2ccco2)cc1Cl |  |
| inactive |  | CNS(=O)(=O)c1cc(C(N)=O)c(NCc2ccco2)cc1Cl | Activity (SIM-A9 [10]): Active; Activity (SIM-A9 [11]): Active; Activity (SIM-A9 [12]): Active; Activity (SIM-A9 [13]): Active; concentration at 0.5 h [3]: 38.2 ng/mL; concentration at 2.5 h [4]: 29.3 ng/mL; concentration at 0.5 h [5]: 5.2 ng/g; concentration at 2.5 h [6]: 3.5 ng/g; Kp at 0.5 h [7]: 0.14; Kp at 2.5 h [8]: 0.12 |
| 14.1% |  | CNS(=O)(=O)c1cc(-c2nnn[nH]2)c(NCc2ccco2)cc1Cl |  |
| inactive |  | CN(C)S(=O)(=O)c1cc(C(=O)O)c(NCc2ccco2)cc1Cl |  |
| 8.56% | Not Active | NS(=O)(=O)c1cc(C(=O)O)c(NCc2ccco2)cc1Cl [FUROSEMIDE] | concentration at 0.5 h [3]: 1730 ng/mL; concentration at 2.5 h [4]: 1630 ng/mL; concentration at 0.5 h [5]: 8.7 ng/g; concentration at 2.5 h [6]: 7.8 ng/g; Kp at 0.5 h [7]: 0.005; Kp at 2.5 h [8]: 0.005 |
| 27.1% |  | CNS(=O)(=O)c1cc(C(=O)OC)c(NCc2ccco2)cc1Cl |  |
| inactive |  | CNC(=O)c1cc(S(=O)(=O)NC)c(Cl)cc1NCc1ccco1 | Activity (SIM-A9 [2]): Active |
| 29.2% | Not Active | O=C(O)c1cc(S(=O)(=O)NC2CC2)c(Cl)cc1NCc1ccco1 |  |
| inactive |  | CNS(=O)(=O)c1cc(C(=O)O)c(NCc2ccco2)cc1Cl | Activity (SIM-A9 [2]): Active |
|  | Not Active | CNS(=O)(=O)c1cc(C(O)C(F)(F)F)c(NCc2ccco2)cc1Cl (stereo not drawn) |  |
